Published values pooled from the literature.
Each line is one published result; the experiments were not run side by side.

| SMILES | test system | conditions | AUC(0-t) |
| --- | --- | --- | --- |
| CN(C)C(=O)c1cc2cnc(Nc3ccc(-c4ccc5c(=O)cc(N6CCOCC6)oc5c4)cc3)nc2n1C1CCCC1.Cl | BALB/c mouse, plasma | oral, 20 mg/kg | 7480 ng·h/mL |
| O=C1CCC(N2Cc3cc(C4CCN(Cc5ccccc5)CC4)ccc3C2=O)C(=O)N1 (stereo not shown) | male CD-1 mouse, plasma | intravenous, 1 mg/kg | 310 ng·h/mL |
| Cc1ncsc1-c1ccc([C@H](C)NC(=O)[C@@H]2C[C@@H](O)CN2C(=O)[C@@H](NC(=O)CCCCCCCCC(=O)N2CCC(n3cc(-c4ccc5c(c4)CCN5C(=O)Cc4cccc(OC(F)(F)F)c4)c4c(N)ncnc43)CC2)C(C)(C)C)cc1 | male C57BL/6 mouse, plasma | intravenous, 1 mg/kg | 1240 ng·h/mL |
| Cc1nc2ccc(OCc3ccc(C(F)(F)F)cc3)cc2[nH]1 | male BALB/c mouse, plasma | oral, 10 mg/kg | 13200 ng·h/mL |
| Cc1cc(-c2ccnc3[nH]cc(F)c23)cc(F)c1[C@@]1(O)[C@H](C)CN(C(=O)CN)C[C@@H]1C | male CD-1 mouse, plasma | intravenous, 1 mg/kg | 18400 ng·h/mL |
| COC1=CC(c2ccc[nH]2)=N/C1=C\c1cc(Cc2ccc(OC(F)(F)F)cc2)c(C)[nH]1.Cl | male CD-1 mouse, plasma | oral, 40 mg/kg, single dose | 8220 ng·h/mL |
| Cc1ccc(OCC(=O)N[C@@H](Cc2c[nH]c3ccccc23)C(=O)OC(C)C)cc1 | male Sprague-Dawley mouse, plasma | oral, 20 mg/kg | 3260 ng·h/mL |
| Cc1ncsc1-c1ccc([C@H](CC(=O)N2CC3(C2)CN(c2ccc(C#Cc4ccc(C(=O)N5CCC(n6cc(-c7ccc8c(c7)CCN8C(=O)Cc7cccc(OC(F)(F)F)c7)c7c(N)ncnc76)CC5)cc4)cn2)C3)NC(=O)[C@@H]2C[C@@H](O)CN2C(=O)[C@@H](NC(=O)C2(F)CC2)C(C)(C)C)cc1 | male C57BL/6 mouse, plasma | intravenous, 1 mg/kg | 5920 ng·h/mL |
| CO[C@H]1/C=C/O[C@@]2(C)Oc3c(C)c(O)c4c(c3C2=O)C2=NC3(CCN(CC(C)C)CC3)NC2=C(NC(=O)/C(C)=C\C=C\[C@H](C)[C@H](O)[C@@H](C)[C@@H](O)[C@@H](C)[C@H](OC(C)=O)[C@@H]1C)C4=O | female CD-1 mouse, plasma | oral, 10 mg/kg | 11200 ng·h/mL |
| NCc1ccc(-c2nn(Cc3ccncc3)c3ccccc23)o1 | male CD-1 mouse, plasma | intravenous, 5 mg/kg | 1050 ng·h/mL |
| OCc1nc2ccc(NCc3ccc(C(F)(F)F)cc3)cc2[nH]1 | male BALB/c mouse, plasma | oral, 10 mg/kg | 2730 ng·h/mL |
| OCc1ccc(-c2nn(Cc3ccccc3)c3ccccc23)o1 | male CD-1 mouse, plasma | intraperitoneal, 30 mg/kg | 3370 ng·h/mL |
| COC1=CC(c2ccc[nH]2)=N/C1=C\c1[nH]c(Cc2ccc(OC(F)(F)F)cc2)cc1Cc1ccc(OC(F)(F)F)cc1 | male CD-1 mouse, liver | oral, 40 mg/kg, single dose | 494000 ng·h/mL |
| Cc1cc(-c2ccnc3[nH]cc(F)c23)cc(F)c1[C@@]1(O)[C@H](C)CN(C2CCS(=O)(=O)CC2)C[C@@H]1C | male CD-1 mouse, plasma | intravenous, 1 mg/kg | 3020 ng·h/mL |
| Cc1ncsc1-c1ccc([C@H](C)NC(=O)[C@@H]2C[C@@H](O)CN2C(=O)[C@@H](NC(=O)CCc2ccc(C#Cc3ccc(C(=O)NCCCn4cc(-c5ccc6c(c5)CCN6C(=O)Cc5cccc(OC(F)(F)F)c5)c5c(N)ncnc54)cc3)cn2)C(C)(C)C)cc1 | male C57BL/6 mouse, plasma | intravenous, 1 mg/kg | 6600 ng·h/mL |
| NCc1ccc(-c2nn(Cc3ccccc3)c3ccccc23)o1 | male CD-1 mouse, plasma | oral, 10 mg/kg | 891 ng·h/mL |
| Cc1ccc(N(c2ccc(NC(=O)CN(C)c3ccccc3N3CCCC3=O)cc2)C(C)C)cc1 | male CD-1 mouse, plasma | oral, 20 mg/kg | 2710 ng·h/mL |
| C[C@@H](CN1CCC(n2c(=O)[nH]c3cc(Cl)ccc32)CC1)NC(=O)c1ccc2ccccc2c1 | male CD-1 mouse, brain | intravenous, 1 mg/kg, single dose | 0.302 ng·h/mL |
| Oc1ccc([C@@H]2Oc3ccc(O)cc3[C@@H]3CCC[C@@H]32)cc1 | male C57BL/6 mouse, plasma | oral, 10 mg/kg | 1.17 µM·h |
